For this data set, the system named is MS2 coat protein. Kind of data set: apparent Kd, MS2 coat protein; higher = weaker binding; RNA-MaP array; FMN 200 µM where present. Summed up:
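Designs were transcribed by stalled E. coli RNA polymerase on Illumina sequencing-chip clusters. They were titrated with SNAP-549-labelled MS2 coat protein from 0.7 or 1.5 nM, doubling to 3 µM, without and then with constant ligand. Buffer: 100 mM Tris-HCl pH 7.5, 80 mM KCl, 4 mM MgCl2, BSA, DTT, yeast tRNA, Tween-20. Green signal was normalised to red-channel RNA signal and control-cluster median Fmax. Apparent Kd is the median of filtered per-cluster binding-curve fits.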

Setting [1] is: designed as: ON switch for flavin mononucleotide, no ligand.
The mark [2] stands for this setting: ligand present: flavin mononucleotide, designed as: ON switch for flavin mononucleotide.
[3] abbreviates: designed as: OFF switch for flavin mononucleotide, no ligand.
Setting [4] is: ligand present: flavin mononucleotide, designed as: OFF switch for flavin mononucleotide.

Take “GUACUUGUGCAGAAGGGCAUUUAAUUAGAUUUUUAUGUUGAUCAGAAAUGCAGGAUAUGUUAAACAUGAGGAUCACCCAUGUAC”: the apparent Kd (in general, a dissociation constant that holds for the conditions of the assay) by setting is: under setting [1], 171 nM; under setting [2], 13.1 nM.

Consider “AAGAGGAAAGCAGGAUAUCUAUAGGCUCCUUAACAUGAGGAUCACCCAUGUAGAGAAGGGCUAAGACCGACUCUUCGGAGUUGG”, for which the “apparent Kd” value reads like this: under setting [3], 8.69 nM; under setting [4], 25.3 nM.

For the sequence “UAACAUGUCCGAGGAUAUCUGGAAACAUUUUCAAGAGAAGGCGGACAUGAGGAUCACCCAUGUCUCUCCUCAUCAAAUCCAAGU”, the “apparent Kd” value under setting [3] is 8.9 nM and the “apparent Kd” value under setting [4] amounted to 42.3 nM.

As to “AAAACAUGAGGAUCACCCAUGUAAAGAUCGGUUAAUGAAAGUGAGGAUAUACAAAAUUUUAUAGAGUAGAAGGCACUGGGUACA”, the “apparent Kd” value is, setting by setting: under setting [1], 28.7 nM; under setting [2], 30.1 nM.

On to “AUGUGGUGCGUAGGAUAUCAUUGAGGGUAACCCUGAGAAGGACGUGAGGACAUGAGGAUCACCCAUGUGGAUCACCCAUGUCAU”, for which the “apparent Kd” value is, setting by setting: under setting [3], 150 nM; under setting [4], 301 nM.

Regarding “CGCUCUAUAUAUUUGGCAAGUAUCAGAAGGCGUUACAUGAGGAUCACCCAUGUUUUGAAUAGUAACGAGGAUAUGAUAUGAGCG”, the “apparent Kd” value runs as follows: under setting [3], 22 nM; under setting [4], 24.2 nM.

“UCGUGUUAUACAGGAUAUGUUUAGGUAUAAUCAUUCAGUUAUUAAUUAAUGACAGAAGGGUAAACAUGAGGAUCACCCAUGUCA”: the “apparent Kd” value under setting [3] stood at 179 nM and the “apparent Kd” value under setting [4] was 121 nM.

For “UUGGACGUCGUAGUAUAUGUAGGAUAUUCCUACAUGAGGAUCACCCAUGUUGACAUGGAAGAAGGACAGAAGGACGAUGUCCAU”, the “apparent Kd” value under setting [1] was found to be 144 nM and the “apparent Kd” value under setting [2] was found to be 6.12 nM.

As for “UGUUGUAUUACAGGAUAUCUAUAAUUUUUAUUUAGAGAAGGGUAUUCACAUGAGGAUCACCCAUGUAUAUACGAGGAAGUUGUG”, the “apparent Kd” value is, setting by setting: under setting [1], 43.5 nM; under setting [2], 45.8 nM.

Take “UCCCAACAUGAGGAUCACCCAUGUAAGGAUAUCUUACUCAUGGACGUCCAUGAGGACCGGAGAAGGUACGUGUA”: the “apparent Kd” value by setting is: under setting [3], 19.4 nM; under setting [4], 19.8 nM.

Take “AAUCGGGAGCAGAAGGCAUGUAAUAAGACAUGAGGAUCACCCAUGUAGUUAAGGCGAAAGCCGCAUGAGGAUAUGCUCCCGUAA”: the “apparent Kd” value reads like this: under setting [1], 5.26 nM; under setting [2], 4.99 nM.

For “CAUUGGUAAGGAUAUGCACCGAUCUCCGAAAGGAGAUCGGUGCAGAAGGUACAUGAGGAUCACCCAUGUUGAUG”, the “apparent Kd” value under setting [3] was determined as 27.1 nM and the “apparent Kd” value under setting [4] amounted to 63.9 nM.

Consider “UUCCGGCAUGUAGGAUAUGGAUCCGAUUAGGAUUUAGAAGGACAUGAGGAUCACCCAUGUGCAUUUAAUUAGUCAUUACCGUUU”, for which the “apparent Kd” value turned out to be 41.6 nM under setting [3] and 86.5 nM under setting [4].

For the sequence “AAGAACGCAGGAUAUAUUAAGGGACAAAGAAGGAAGAAUAAACAUGAGGAUCACCCAUGUAGAAGGGCGAAGAA”, the “apparent Kd” value worked out at 60.5 nM under setting [3] and 58 nM under setting [4].

“AGAAACUACGAGAAGGACAUGUGAAAAGCCGCAAACAUGAGGAUCACCCAUGUAGGAUAUCGUAGUUUCAGGAUCGUGAGAUCA”: the “apparent Kd” value reads like this: under setting [3], 54.6 nM; under setting [4], 442 nM.

“CCUUCACAUGAGGAUCACCCAUGUCAGGAUAUCUCAGUGCAUCCACACGGACGCAUCAAGAGAAGGGACAAAAC”: the “apparent Kd” value reads like this: under setting [3], 46.4 nM; under setting [4], 53.6 nM.

In the case of “UAUAUUUAUGUAGGAUAUGGUAUACAAAGUAUACCAGAAGGACAUGAGGAUCACCCAUGUAUGAAAUUCCAUAAUUGCCGUGUA”, the “apparent Kd” value is 16.1 nM under setting [3] and 16.4 nM under setting [4].

Regarding “GGUGCACGCACAGGAUAUCCGGCGGAGCUCGUCGGAGAAGGGUGACAUGAGGAUCACCCAUGUACGUGCAACUCAGUUUGAGAG”, the “apparent Kd” value by setting is: under setting [1], 59.8 nM; under setting [2], 32.1 nM.

In the case of “UUACUCAUGUAAGGAUAUGCAGCCGUUUCGGCUGCAGAAGGUACUAUAAUACAUGAGGAUCACCCAUGUCUUUUUAAUUUGUAC”, the “apparent Kd” value is, setting by setting: under setting [1], 35.7 nM; under setting [2], 23.1 nM.

Take “UAUGUAUUCGUAGGAUAUCCGUUGAGACCGUGUGGAGAAGGACGAACAUGAGGAUCACCCAUGUGUCAUGGUGUAGACAAUUUU”: the “apparent Kd” value is, setting by setting: under setting [3], 65.5 nM; under setting [4], 220 nM.

The values above are taken from the EternaBench riboswitch data.
